From ChEMBL document CHEMBL3044571, “Identification of novel inhibitors of 1-aminocyclopropane-1-carboxylic acid synthase by chemical screening in Arabidopsis thaliana” (J Biol Chem, 2010)
Values belong to the compound of their own block, whether it stands above or below them. Calls of active or inactive are those of the source. The rule behind the calls is not given here.

What was measured:
Arabidopsis thaliana [1] = assay: Inhibition of ethylene biosynthesis in Arabidopsis thaliana eto1-4 expressing 5 x EBS::LUC assessed as decrease ethylene level at 10 uM 3 days after germination in dark relative to aminoethoxyvinylglycine; assay type: functional; settings: 72 h
Arabidopsis thaliana [2] = assay: Inhibition of triple response phenotype in Arabidopsis thaliana seedlings expressing eto1-4 mutant by measuring hypocotyl elongation at 10 uM 3 days after germination in dark; assay type: functional; settings: 72 h
Arabidopsis thaliana [3] = assay: Inhibition of triple response phenotype in Arabidopsis thaliana seedlings expressing eto1-4 mutant by measuring hypocotyl elongation up to 50 uM 3 days after germination in dark; assay type: functional, organism-based
[4] = biological target: T1, 1-aminocyclopropane-1-carboxylate synthase 5 (Arabidopsis thaliana, UniProt Q37001); assay: Uncompetitive inhibition of Arabidopsis thaliana recombinant ACS5 expressed in Escherichia coli (BL21) assessed as oxidation of ACC to ethylene by Lineweaver-Burk plot analysis
T1 sequence (Q37001 whole entry): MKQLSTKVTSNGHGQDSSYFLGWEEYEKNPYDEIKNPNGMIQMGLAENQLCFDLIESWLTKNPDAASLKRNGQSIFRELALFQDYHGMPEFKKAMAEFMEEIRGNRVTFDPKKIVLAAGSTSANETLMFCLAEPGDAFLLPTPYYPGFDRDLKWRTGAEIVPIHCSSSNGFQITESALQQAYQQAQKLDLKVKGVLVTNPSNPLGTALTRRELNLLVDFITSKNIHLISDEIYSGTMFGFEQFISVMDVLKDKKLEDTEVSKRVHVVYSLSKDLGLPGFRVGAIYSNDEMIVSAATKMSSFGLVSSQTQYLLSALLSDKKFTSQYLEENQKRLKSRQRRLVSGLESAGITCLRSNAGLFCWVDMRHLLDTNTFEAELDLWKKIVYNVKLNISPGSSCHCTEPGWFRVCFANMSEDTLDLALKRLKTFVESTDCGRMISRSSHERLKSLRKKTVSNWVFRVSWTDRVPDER

Arabidopsis thaliana [5] = assay: Inhibition of triple response phenotype in Arabidopsis thaliana seedlings expressing eto2-1 mutant by measuring hypocotyl elongation at 10 to 30 uM 3 days after germination in dark; assay type: functional, organism-based
Arabidopsis thaliana [6] = assay: Inhibition of triple response phenotype in Arabidopsis thaliana seedlings expressing eto1-4 mutant and 5 x EBS::LUC by measuring hypocotyl elongation at 0.1 to 1 uM 3 days after germination in dark; assay type: functional, organism-based
How it was run: (§1)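 Etiolated eto1-4 seedlings grown 3 days in the dark at 22°C on 0.5xMS agar containing graded compound, STS or AVG, with DMSO control. Seeds bleach-sterilized and stratified 3–4 days at 4°C beforehand. Hypocotyl length measured from stereomicroscope images; means of n ≥30 seedlings.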

Arabidopsis thaliana [7] = assay: Inhibition of triple response phenotype in Arabidopsis thaliana seedlings expressing 35S::EIN3 by measuring hypocotyl elongation at 10 uM 3 days after germination in dark; assay type: functional, organism-based
Arabidopsis thaliana [8] = assay: Inhibition of triple response phenotype in Arabidopsis thaliana seedlings expressing ctr1-1 mutant by measuring hypocotyl elongation up to 50 uM 3 days after germination in dark; assay type: functional, organism-based
Arabidopsis thaliana [9] = assay: Inhibition of ethylene biosynthesis in Arabidopsis thaliana eto1-4 expressing 5 x EBS::LUC assessed as decrease ethylene level at 10 uM 3 days after germination in dark; assay type: functional, organism-based
Arabidopsis thaliana [10] = assay: Inhibition of triple response phenotype in Arabidopsis thaliana seedlings expressing ctr1-1 mutant by measuring hypocotyl elongation at 10 uM 3 days after germination in dark; assay type: functional, organism-based
Arabidopsis thaliana [11] = assay: Inhibition of triple response phenotype in Arabidopsis thaliana seedlings expressing 35S::EIN3 by measuring hypocotyl elongation up to 50 uM 3 days after germination in dark; assay type: functional, organism-based
Arabidopsis thaliana [12] = assay: Inhibition of triple response phenotype in Arabidopsis thaliana seedlings expressing eto1-4 mutant and 5 x EBS::LUC by measuring hypocotyl elongation at >5 uM 3 days after germination in dark; assay type: functional, organism-based; how it was run: as §1
[13] = biological target: T1, 1-aminocyclopropane-1-carboxylate synthase 5; assay: Inhibition of Arabidopsis thaliana recombinant ACS5 expressed in Escherichia coli (BL21) assessed as oxidation of ACC to ethylene preincubated for 30 min measured after 10 min by gas chromatography
How it was run: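 His-tagged recombinant ACS5 expressed in E. coli (IPTG induction, 16°C, 18 h) and purified on a HisTrap column. Enzyme (1 μg) in 2 ml buffer A (pH 8.0) with 10 μM PLP and 250 μM SAM, plus graded compound or DMSO, for 30 min at 25°C. Stopped with HgCl2 and NaOH:bleach, which oxidize ACC to ethylene, quantified by GC against an ACC standard curve. Duplicate, repeated ≥3 times.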

Arabidopsis thaliana [14] = assay: Inhibition of triple response phenotype in Arabidopsis thaliana seedlings expressing eto1-4 mutant and 5 x EBS::LUC by measuring hypocotyl elongation at 1 to 5 uM 3 days after germination in dark; assay type: functional, organism-based; how it was run: as §1

SMILES: Cc1nc(Nc2ccccc2)nc2c1C(=O)CC(C)(C)C2
inhibition at 10 µM (Arabidopsis thaliana [1]): 67%

SMILES: CCCCc1nc(N)nc2c1C(=O)CC(C)(C)C2
inhibition at 10 µM (Arabidopsis thaliana [1]): 22%

SMILES: O=C1CC(c2ccccc2Cl)Cc2nc(NC3CCCC3)ncc21 (centres undefined)
inhibition at 10 µM (Arabidopsis thaliana [1]): 91%
inhibition at 10 µM (Arabidopsis thaliana [2]): 54%

SMILES: O=S(O)(O)=S [SILVER THIOSULFATE]
inhibition at 10 µM (Arabidopsis thaliana [2]; tested as the Ag salt or complex): 84%

Ki [4]: 23 nM
SMILES: COc1ccc(C2CC(=O)c3cnc(Nc4ccccc4)nc3C2)cc1 (centres undefined)
inhibition (Arabidopsis thaliana [3]): Active
inhibition (Arabidopsis thaliana [5]): Active
inhibition (Arabidopsis thaliana [6]): Active
inhibition (Arabidopsis thaliana [7]): inactive
inhibition (Arabidopsis thaliana [8]): inactive
inhibition (Arabidopsis thaliana [9]): Active
inhibition (Arabidopsis thaliana [10]): inactive
inhibition at 10 µM (Arabidopsis thaliana [1]): 93%
inhibition at 10 µM (Arabidopsis thaliana [2]): 77%
inhibition (Arabidopsis thaliana [11]): inactive
inhibition (Arabidopsis thaliana [12]): Active

IC50 [13]: 7900 nM
SMILES: CC1(C)CC(=O)c2cnc(NC3CCCC3)nc2C1
inhibition (Arabidopsis thaliana [3]): Active
inhibition (Arabidopsis thaliana [5]): Active
inhibition (Arabidopsis thaliana [7]): inactive
inhibition (Arabidopsis thaliana [8]): inactive
inhibition (Arabidopsis thaliana [9]): Active
inhibition (Arabidopsis thaliana [10]): inactive
inhibition at 10 µM (Arabidopsis thaliana [1]): 87%
inhibition at 10 µM (Arabidopsis thaliana [2]): 55%
inhibition (Arabidopsis thaliana [11]): inactive

Ki [4]: 15 nM
IC50 [13]: 700 nM
SMILES: NCCO/C=C/C(N)C(=O)O (centres undefined) [AMINOETHOXYVINYLGLYCINE]
inhibition (Arabidopsis thaliana [5]): Active
inhibition (Arabidopsis thaliana [14]): Active
inhibition at 10 µM (Arabidopsis thaliana [2]): 100%

SMILES: CC1CC(=O)c2cnc(Nc3ccccc3)nc2C1 (centres undefined)
inhibition at 10 µM (Arabidopsis thaliana [1]): 82%
inhibition at 10 µM (Arabidopsis thaliana [2]): 28%

SMILES: CC1CC(=O)c2cnc(NCc3ccccc3)nc2C1 (centres undefined)
inhibition at 10 µM (Arabidopsis thaliana [1]): 54%

SMILES: CCCCNc1ncc2c(n1)CC(c1ccccc1)CC2=O (centres undefined)
inhibition at 10 µM (Arabidopsis thaliana [1]): 92%
inhibition at 10 µM (Arabidopsis thaliana [2]): 43%

SMILES: CC1(C)CC(=O)c2cnc(NCc3ccc(F)cc3)nc2C1
inhibition at 10 µM (Arabidopsis thaliana [1]): 69%

SMILES: Cc1nc(Nc2ccc(F)cc2)nc2c1C(=O)CC(C)(C)C2
inhibition at 10 µM (Arabidopsis thaliana [1]): 9%

SMILES: Cc1ccc(C2CC(=O)c3cnc(NC4CCCC4)nc3C2)cc1 (centres undefined)
inhibition (Arabidopsis thaliana [3]): Active
inhibition (Arabidopsis thaliana [5]): Active
inhibition (Arabidopsis thaliana [6]): Active
inhibition (Arabidopsis thaliana [7]): inactive
inhibition (Arabidopsis thaliana [8]): inactive
inhibition (Arabidopsis thaliana [9]): Active
inhibition (Arabidopsis thaliana [10]): inactive
inhibition at 10 µM (Arabidopsis thaliana [1]): 87%
inhibition at 10 µM (Arabidopsis thaliana [2]): 66%
inhibition (Arabidopsis thaliana [11]): inactive
inhibition (Arabidopsis thaliana [12]): Active

SMILES: CC1(C)CC(=O)c2cnc(Nc3ccccc3)nc2C1
inhibition at 10 µM (Arabidopsis thaliana [1]): 77%
inhibition at 10 µM (Arabidopsis thaliana [2]): 29%

SMILES: CC1(C)CC(=O)c2cnc(Nc3ccc(F)cc3)nc2C1
inhibition at 10 µM (Arabidopsis thaliana [1]): 36%

SMILES: CC1(C)CC(=O)c2cnc(NCc3ccccc3)nc2C1
inhibition at 10 µM (Arabidopsis thaliana [1]): 45%
